Measurements from ChEMBL document CHEMBL4002590, “Design and Synthesis of a Pan-Janus Kinase Inhibitor Clinical Candidate (PF-06263276) Suitable for Inhaled and Topical Delivery for the Treatment of Inflammatory Diseases of the Lungs and Skin” (J Med Chem, 2017).
Active and inactive are the calls of the source. The calls are words filed in the database; no cut-off is given here.

Columns and labels:
[1] = target: T1, Tyrosine-protein kinase JAK3 (Homo sapiens, UniProt P52333); test: Inhibition of GST tagged human recombinant JAK3 catalytic domain expressed in baculovirus using peptide substrate preincubated for 60 mins followed by substrate addition and measured after 60 mins by microfluidic assay
T1 sequence (P52333 whole entry): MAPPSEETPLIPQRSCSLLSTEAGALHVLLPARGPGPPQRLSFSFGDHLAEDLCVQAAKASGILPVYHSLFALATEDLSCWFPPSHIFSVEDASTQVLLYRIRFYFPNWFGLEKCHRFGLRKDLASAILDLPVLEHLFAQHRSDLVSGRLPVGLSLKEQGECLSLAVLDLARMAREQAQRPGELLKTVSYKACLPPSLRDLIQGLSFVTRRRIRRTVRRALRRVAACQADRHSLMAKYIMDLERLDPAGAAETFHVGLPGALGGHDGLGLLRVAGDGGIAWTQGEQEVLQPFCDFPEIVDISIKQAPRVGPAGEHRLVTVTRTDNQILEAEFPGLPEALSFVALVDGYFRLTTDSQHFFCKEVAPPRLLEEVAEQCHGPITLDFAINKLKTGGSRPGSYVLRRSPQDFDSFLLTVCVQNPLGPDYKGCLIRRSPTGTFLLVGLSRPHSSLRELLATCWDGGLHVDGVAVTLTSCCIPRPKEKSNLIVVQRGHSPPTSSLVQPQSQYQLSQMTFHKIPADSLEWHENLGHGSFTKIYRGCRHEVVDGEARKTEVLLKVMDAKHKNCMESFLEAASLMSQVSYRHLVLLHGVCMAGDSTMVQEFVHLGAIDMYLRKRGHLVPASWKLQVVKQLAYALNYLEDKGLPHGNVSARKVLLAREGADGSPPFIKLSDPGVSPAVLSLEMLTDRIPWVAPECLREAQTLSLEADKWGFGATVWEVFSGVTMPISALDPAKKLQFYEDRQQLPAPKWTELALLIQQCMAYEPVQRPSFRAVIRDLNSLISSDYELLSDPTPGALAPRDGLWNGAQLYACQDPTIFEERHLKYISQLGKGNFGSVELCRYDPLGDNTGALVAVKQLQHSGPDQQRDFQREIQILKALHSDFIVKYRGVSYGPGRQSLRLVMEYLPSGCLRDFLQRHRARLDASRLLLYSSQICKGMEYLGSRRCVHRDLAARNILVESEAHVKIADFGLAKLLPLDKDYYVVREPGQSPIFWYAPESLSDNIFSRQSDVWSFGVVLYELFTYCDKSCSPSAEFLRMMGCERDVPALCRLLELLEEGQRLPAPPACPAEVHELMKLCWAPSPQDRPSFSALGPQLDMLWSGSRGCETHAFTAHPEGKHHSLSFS
Procedure, shortened: (§1)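 Caliper microfluidic assay of peptide-substrate phosphorylation by the relevant JAK enzyme, run at 1 mM ATP; IC50 values are geometric means of at least three determinations.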

[2] = target: Tyrosine-protein kinase JAK1 (Homo sapiens, UniProt P23458); test: Inhibition of GST tagged human recombinant JAK1 catalytic domain expressed in baculovirus using peptide substrate preincubated for 60 mins followed by substrate addition and measured after 60 mins by microfluidic assay
Tyrosine-protein kinase JAK1, sequence (P23458 whole entry, the tested form may be a part): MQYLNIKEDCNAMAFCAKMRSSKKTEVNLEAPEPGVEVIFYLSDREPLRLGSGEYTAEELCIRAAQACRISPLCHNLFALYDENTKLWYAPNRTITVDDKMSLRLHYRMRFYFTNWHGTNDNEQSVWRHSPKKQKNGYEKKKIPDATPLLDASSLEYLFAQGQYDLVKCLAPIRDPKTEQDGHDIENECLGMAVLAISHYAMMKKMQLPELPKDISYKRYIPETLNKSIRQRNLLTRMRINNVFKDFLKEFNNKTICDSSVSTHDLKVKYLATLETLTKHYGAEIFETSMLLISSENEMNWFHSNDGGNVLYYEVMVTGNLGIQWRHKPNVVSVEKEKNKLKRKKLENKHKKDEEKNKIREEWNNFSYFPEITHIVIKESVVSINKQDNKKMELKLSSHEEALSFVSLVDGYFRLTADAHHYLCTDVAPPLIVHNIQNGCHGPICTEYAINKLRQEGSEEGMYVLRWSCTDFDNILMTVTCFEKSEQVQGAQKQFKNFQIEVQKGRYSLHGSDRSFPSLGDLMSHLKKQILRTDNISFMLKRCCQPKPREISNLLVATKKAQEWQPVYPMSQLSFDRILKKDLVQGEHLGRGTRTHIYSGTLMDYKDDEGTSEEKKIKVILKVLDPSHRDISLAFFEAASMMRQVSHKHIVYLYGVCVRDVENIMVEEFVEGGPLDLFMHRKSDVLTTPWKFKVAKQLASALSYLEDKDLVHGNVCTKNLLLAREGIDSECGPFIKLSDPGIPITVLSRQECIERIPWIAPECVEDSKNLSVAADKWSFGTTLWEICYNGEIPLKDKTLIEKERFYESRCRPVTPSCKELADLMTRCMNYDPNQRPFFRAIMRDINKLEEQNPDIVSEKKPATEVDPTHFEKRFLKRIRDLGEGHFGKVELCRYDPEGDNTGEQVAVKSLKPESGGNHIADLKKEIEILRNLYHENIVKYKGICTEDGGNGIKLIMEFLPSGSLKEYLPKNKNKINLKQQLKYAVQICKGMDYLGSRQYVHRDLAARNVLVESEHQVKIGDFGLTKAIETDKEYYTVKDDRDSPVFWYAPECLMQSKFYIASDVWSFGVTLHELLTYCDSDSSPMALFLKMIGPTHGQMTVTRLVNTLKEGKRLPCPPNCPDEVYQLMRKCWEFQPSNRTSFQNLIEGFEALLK

[3] = target: Tyrosine-protein kinase JAK2 (Homo sapiens, UniProt O60674); test: Inhibition of GST tagged human recombinant JAK2 catalytic domain expressed in baculovirus using peptide substrate preincubated for 60 mins followed by substrate addition and measured after 60 mins by microfluidic assay; procedure, shortened: as §1
Tyrosine-protein kinase JAK2, sequence (O60674 whole entry, the tested form may be a part): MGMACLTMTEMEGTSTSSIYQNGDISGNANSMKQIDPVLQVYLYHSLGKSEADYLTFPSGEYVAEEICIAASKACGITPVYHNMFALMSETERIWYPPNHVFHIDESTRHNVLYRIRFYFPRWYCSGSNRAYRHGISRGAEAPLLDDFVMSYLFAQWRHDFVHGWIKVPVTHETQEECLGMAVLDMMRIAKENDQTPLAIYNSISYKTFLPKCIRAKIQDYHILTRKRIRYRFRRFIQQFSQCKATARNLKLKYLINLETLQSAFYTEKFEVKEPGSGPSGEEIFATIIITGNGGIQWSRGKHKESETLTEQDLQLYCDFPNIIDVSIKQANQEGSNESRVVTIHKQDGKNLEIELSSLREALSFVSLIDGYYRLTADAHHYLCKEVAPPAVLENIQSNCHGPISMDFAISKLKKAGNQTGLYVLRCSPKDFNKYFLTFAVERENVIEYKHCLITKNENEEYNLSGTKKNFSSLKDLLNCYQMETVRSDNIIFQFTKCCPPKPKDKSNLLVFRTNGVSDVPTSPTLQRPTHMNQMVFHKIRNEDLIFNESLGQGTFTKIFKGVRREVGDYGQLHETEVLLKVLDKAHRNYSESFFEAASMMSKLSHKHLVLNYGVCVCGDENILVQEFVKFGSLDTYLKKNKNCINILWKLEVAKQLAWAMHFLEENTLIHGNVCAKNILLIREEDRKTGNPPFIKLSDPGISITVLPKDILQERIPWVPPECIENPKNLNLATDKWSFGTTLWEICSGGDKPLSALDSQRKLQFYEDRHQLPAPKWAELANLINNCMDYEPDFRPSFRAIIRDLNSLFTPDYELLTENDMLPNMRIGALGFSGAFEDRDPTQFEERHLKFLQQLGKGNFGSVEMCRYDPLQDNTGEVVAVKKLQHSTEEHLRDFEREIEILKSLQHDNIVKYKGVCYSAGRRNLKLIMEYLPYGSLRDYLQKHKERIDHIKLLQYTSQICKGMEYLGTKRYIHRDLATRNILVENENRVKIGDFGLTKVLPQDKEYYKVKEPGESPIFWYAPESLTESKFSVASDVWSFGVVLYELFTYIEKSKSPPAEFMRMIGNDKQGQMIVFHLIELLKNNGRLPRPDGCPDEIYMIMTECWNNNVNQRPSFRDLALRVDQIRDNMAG

[4] = target: Non-receptor tyrosine-protein kinase TYK2 (Homo sapiens, UniProt P29597); test: Inhibition of Tyk2 (unknown origin) using peptide substrate preincubated for 60 mins followed by substrate addition and measured after 60 mins by microfluidic assay; procedure, shortened: as §1
Non-receptor tyrosine-protein kinase TYK2, sequence (P29597 whole entry): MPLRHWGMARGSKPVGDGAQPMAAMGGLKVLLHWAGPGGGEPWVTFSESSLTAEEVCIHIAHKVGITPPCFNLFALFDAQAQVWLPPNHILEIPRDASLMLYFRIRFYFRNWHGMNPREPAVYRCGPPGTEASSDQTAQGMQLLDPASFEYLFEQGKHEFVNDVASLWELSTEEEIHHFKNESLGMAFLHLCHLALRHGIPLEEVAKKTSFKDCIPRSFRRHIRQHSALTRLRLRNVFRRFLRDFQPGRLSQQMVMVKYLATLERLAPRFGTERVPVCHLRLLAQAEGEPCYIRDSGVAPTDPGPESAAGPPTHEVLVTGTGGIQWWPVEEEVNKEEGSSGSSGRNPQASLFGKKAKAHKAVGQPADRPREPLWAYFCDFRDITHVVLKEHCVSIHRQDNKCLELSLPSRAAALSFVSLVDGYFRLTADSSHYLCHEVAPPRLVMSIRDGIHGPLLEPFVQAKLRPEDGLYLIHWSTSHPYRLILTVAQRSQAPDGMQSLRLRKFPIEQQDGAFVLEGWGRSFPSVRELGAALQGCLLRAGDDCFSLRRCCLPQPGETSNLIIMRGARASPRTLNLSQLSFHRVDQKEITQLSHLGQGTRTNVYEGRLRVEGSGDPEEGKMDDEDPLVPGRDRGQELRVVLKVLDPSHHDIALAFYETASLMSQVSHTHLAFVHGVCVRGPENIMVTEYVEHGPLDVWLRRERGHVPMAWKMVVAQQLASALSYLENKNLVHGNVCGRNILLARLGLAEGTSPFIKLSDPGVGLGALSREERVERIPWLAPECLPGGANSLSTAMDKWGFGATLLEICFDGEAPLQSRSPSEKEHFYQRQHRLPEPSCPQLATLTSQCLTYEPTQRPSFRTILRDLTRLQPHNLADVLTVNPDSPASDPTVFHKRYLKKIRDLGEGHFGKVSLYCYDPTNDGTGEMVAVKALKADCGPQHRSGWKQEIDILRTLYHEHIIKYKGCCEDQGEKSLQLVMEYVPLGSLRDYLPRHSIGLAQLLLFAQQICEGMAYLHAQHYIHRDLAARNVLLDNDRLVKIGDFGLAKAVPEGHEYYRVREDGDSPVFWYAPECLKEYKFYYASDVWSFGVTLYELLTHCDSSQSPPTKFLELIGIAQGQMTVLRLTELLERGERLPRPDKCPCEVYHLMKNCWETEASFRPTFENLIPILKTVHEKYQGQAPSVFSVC

[5] = target: T2, Janus Kinase (JAK) (Homo sapiens, UniProt P52333+P23458+O60674+P29597); test: Inhibition of JAK in human PBMC assessed as reduction in human recombinant IL-2/mouse anti-human CD3 stimulated IFNgamma production preincubated for 1 hr followed by IL2/CD3 stimulation measured after 18 hrs by ELISA
T2 sequence (O60674 whole entry, looked up, one chain of several): as the sequence (O60674 whole entry, the tested form may be a part) above
T2 sequence (P23458 whole entry, looked up, one chain of several): as the sequence (P23458 whole entry, the tested form may be a part) above
T2 sequence (P29597 whole entry, looked up, one chain of several): as the sequence (P29597 whole entry) above
Procedure, shortened: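 Primary PBMCs stimulated with IL-2; inhibition of IFNγ release measured. IC50 values are geometric means of at least three determinations.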

[6] = Thermodynamic solubility of the compound in pH 7.4 water buffer using crystalline solid sample; type: physicochemical; settings: read-out: Therm_solubility
Procedure, shortened: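 Thermodynamic solubility measured from crystalline solid in water buffered at pH 7.4.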

[7] = target: T2, Janus Kinase (JAK); test: Inhibition of JAK in human PBMC assessed as reduction in human recombinant IL-2/ mouse anti-human CD3 stimulated STAT5 phosphorylation at tyrosine residue at 10-fold IC50 preincubated for 1 hr followed by compound washout and subsequent IL2/CD3 stimulation measured after 30 mins by immunofluorescence assay
Procedure, shortened: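 PBMC wash-out format: cells exposed to compound for 1 h at 10-fold IC50, washed extensively, then pSTAT5 response to IL-2 stimulation followed over time to give a recovery T1/2.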

[8] = target: T2, Janus Kinase (JAK); test: Inhibition of JAK in human PBMC assessed as reduction in human recombinant IL-2/ mouse anti-human CD3 stimulated STAT5 phosphorylation at tyrosine residue preincubated for 1 hr followed by IL2/CD3 stimulation after 30 mins by immunofluorescence assay
[9] = test system: Liver; test: Metabolic stability in human liver microsomes assessed per mg protein; type: ADME, microsome
Procedure, shortened: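 Metabolic stability measured as turnover in human liver microsomes.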

[10] = Drug metabolism in human liver microsomes assessed as UGT-mediated compound glucuronidation per mg protein in presence of microsomal activator Brij58 and cofactor UDPGA; type: ADME
Procedure, shortened: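 Human liver microsomes supplemented with the activator Brij58 and cofactor UDPGA, NADPH omitted, to measure phase II glucuronidation turnover.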

[11] = target: T2, Janus Kinase (JAK)
[12] = target: T3, Tyrosine-protein kinase JAK3 (Homo sapiens) (UniProt P52333); test: Inhibition of GST tagged human recombinant JAK3 catalytic domain expressed in baculovirus assessed as time taken for inhibition to reverse by 50% by dilution recovery based microfluidic mobility shift assay
T3 sequence (whole entry): T1 sequence (P52333 whole entry)
Procedure, shortened: (§2)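 JAK3 inhibition kinetics measured by continuous dilution-recovery in a microfluidic mobility shift format; offset rate (min−1) converted to a recovery T1/2.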

[13] = target: T3, Tyrosine-protein kinase JAK3 (Homo sapiens); test: Inhibition of GST tagged human recombinant JAK3 catalytic domain expressed in baculovirus assessed as offset rate by dilution recovery based microfluidic mobility shift assay; procedure, shortened: as §2

SMILES	IC50 [1] [nM]	IC50 [2] [nM]	IC50 [3] [nM]	IC50 [4] [nM]	IC50 [5] [nM]	solubility thermodynamic [6]	inhibition [7]	IC50 [8] [nM]	Stability [9] [µL/min]	Drug metabolism [10] [µL/min]	T1/2 [11] [h]	T1/2 [12] [h]	K [13] [min⁻¹]
CCc1cc(O)ccc1-c1ccc2c(C(=O)N(C)C)n[nH]c2c1	> 10000	2760	> 10000	> 10000	> 10000								
CCc1cc(O)ccc1-c1ccc2c(C(N)=O)n[nH]c2c1	4.3	1.7	4.2	54.5	19.1	15 µM							
CC(C)c1cc(O)ccc1-c1ccc2c(-c3nc4ccccc4[nH]3)n[nH]c2c1	293	26.8	79.6	392	250.3								
C[C@@H]1CCN(C(=O)N2CCCC2)C[C@@H]1N(C)c1ncnc2[nH]ccc12	139	37.5	124	1630			inactive	27	82	< 3.5			
CCc1cc(O)ccc1-c1ccc2c(-c3ncc[nH]3)n[nH]c2c1	0.8	0.9	0.8	4.6	10.4	4.1 µM							
CCc1cc(O)ccc1-c1ccc2c(-c3nc4c([nH]3)CN(S(C)(=O)=O)CC4)n[nH]c2c1	1.3	1.3	5.6	25.1	39.1				18	7.3			
CCc1cc(O)ccc1-c1ccc2c(C(=O)NC)n[nH]c2c1	125	7.5	40.9	796	9.1	14 µM							
CCc1cc(O)ccc1-c1ccc2c(-c3nc4c([nH]3)CCN(C(=O)c3cnc(N5CCCCC5)cn3)C4)n[nH]c2c1										17			
CCc1cc(O)c(F)cc1-c1ccc2c(-c3nc4c([nH]3)CCN(C(=O)c3ccc(F)cc3)C4)n[nH]c2c1	1.7	< 0.1	0.3	0.8	35				48	37			
Oc1cccc(-c2ccc3c(-c4nc5ccccc5[nH]4)n[nH]c3c2)c1	493	68.6	101	291	572.7								
CCc1cc(O)c(F)cc1-c1ccc2c(-c3nc4ccccc4[nH]3)n[nH]c2c1	16.7	0.8	7.9	15.3	47.9					> 360	3.5		
C[C@@H]1CCN(C(=O)N2CC[C@@H](S(=O)(=O)c3cccc(O)c3)C2)C[C@@H]1N(C)c1ncnc2[nH]ccc12	34.1	2.3	21.2	959		20 µg/mL	inactive	343	131	> 200		0.467	0.024
CCCc1cc(O)ccc1-c1ccc2c(-c3nc4ccccc4[nH]3)n[nH]c2c1	166	9.7	17.3	437	75.4								
CCc1cc(O)c(F)cc1-c1ccc2c(-c3nc4c([nH]3)CN(Cc3ccccc3)CC4)n[nH]c2c1	31	1.8	15.9	57.5	30.4				75	> 360			
CCc1cc(O)ccc1-c1ccc2c(-c3nc4c([nH]3)CN(C)CC4)n[nH]c2c1	2.9	2.1	6.4	20.1	18.6	10 to 20 µM			56	< 1.9			
CCc1c(-c2ccc3c(-c4nc5ccccc5[nH]4)n[nH]c3c2)ccc(O)c1F					204.8					46			
CCc1cc(O)ccc1-c1ccc2c(-c3nc4c([nH]3)CN(C(C)=O)CC4)n[nH]c2c1	7.1	0.5	3.3	22.7	4.5	10 to 20 µM			42	5.5			
CCc1cc(O)ccc1-c1ccc2c(C(=O)Nc3ccc(C)nc3)n[nH]c2c1	418	60	58.8	816	277.8	0.5 µM					4.5		
